In the library only some 2.1% were active in any assay of this set; here they are far more common.
CXCR6 block = CXCR6 receptor inhibitors, primary screen, cell-based, beta-arrestin, luminescence, CHO-K1 PathHunter, 1536-well; actives 0.36% (n = 360,000); inhibition, % at 20 µM; in the data active means inhibition above about 34%, passing the limit was not always enough;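 further: antagonist mode with CXCL16 agonist at 10 nM final; 0% = 10 nM CXCL16 with DMSO and 100% = unstimulated wells without agonist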
EBI2 antag = EBI2 receptor antagonists, beta-arrestin recruitment, primary screen, cell-based, luminescence, 7a,25-OHC stimulation, uHTS; G-protein coupled receptor 183 (Homo sapiens), P32249; 7a,25-OHC stimulated; inhibition, % at 5 µM; actives 0.81% (n = 360,000); in the data active means inhibition above about 38%;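 further: enzyme fragment complementation signal reports receptor beta-arrestin coupling in cells; 0% = agonist plus DMSO wells and 100% = wells without agonist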
APJ ag = agonists of human apelin receptor APJ, primary screen, CHO-K1 cells, PathHunter beta-arrestin, luminescence; P35414; 0% DMSO wells, 100% apelin; activation, % at 20 µM; actives 0.11% (n = 330,000); AID 2520, 2010;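 active means activation more than six SD over the plate average, tested at 20 µM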;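 further: 0% = DMSO alone and 100% = apelin-13 at 10 nM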
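system = engineered CHO-K1 APJ arrestin reporter cells | input = 1000 cells per well | timing = overnight seeding, 90 min compound at 25 °C, 1 h detection | measured by = enzyme-fragment complementation luminescence | read-out = beta-arrestin recruitment to APJ as agonist activity, luminescent signal | control set = negative DMSO alone, positive Apelin-13 at 10 nM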
APJ antagonist = antagonists of human apelin receptor APJ, primary screen, CHO-K1 cells, beta-arrestin complementation, luminescence. inhibition, % at 20 µM. actives 0.32% (n = 330,000). AID 2521, 2010;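 active means inhibition above about 40% at 20 µM, limit read from the data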;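 further: cells challenged with 10 nM apelin-13 agonist together with compound; plate controls were apelin-13 plus DMSO wells for no effect and DMSO wells lacking apelin-13 for full effect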
CCR6 antag = CCR6 receptor antagonists, primary screen, cell-based, CHO-K1, luminescence, beta-arrestin, uHTS; C-C chemokine receptor type 6 (Homo sapiens), P51684; CHO-K1 CCR6 PathHunter beta-arrestin, CCL20-stimulated; inhibition, % at 20 µM; actives 0.49% (n = 340,000);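 active means compounds whose inhibition of the agonist-driven luminescence signal at 20 µM reaches about 50%, limit read from the data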;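 further: cells stimulated with CCL20 at 14 nM final; plate controls were DMSO with CCL20 for no effect and DMSO without agonist for full effect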
Target sequence (P51684 whole entry, looked up): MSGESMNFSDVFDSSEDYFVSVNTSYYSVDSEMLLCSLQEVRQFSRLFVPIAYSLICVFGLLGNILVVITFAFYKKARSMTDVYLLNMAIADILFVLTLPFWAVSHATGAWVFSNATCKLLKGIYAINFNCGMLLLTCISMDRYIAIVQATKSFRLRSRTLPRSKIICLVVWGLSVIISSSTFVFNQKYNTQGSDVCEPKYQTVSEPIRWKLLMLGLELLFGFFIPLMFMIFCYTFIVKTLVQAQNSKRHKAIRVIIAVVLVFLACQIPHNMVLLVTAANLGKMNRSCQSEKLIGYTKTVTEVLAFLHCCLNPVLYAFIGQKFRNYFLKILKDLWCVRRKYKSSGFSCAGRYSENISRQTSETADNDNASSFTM
m5-HT2A agonist = mouse Htr2a agonists via beta-arrestin recruitment, primary screen, cell-based, luminescence; CHO-K1 mHTR2A beta-arrestin complementation; percent of 30 µM serotonin response; activation, % at 7.6 µM; actives 0.66% (n = 360,000);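 active means activation above a run cutoff, the mean activation of all tested compounds plus 3 SD, cut at about 14% in these data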;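 further: 0% = plate median of compound wells and 100% = 30 µM serotonin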
APJ antag confirm = APJ antagonists blocking beta-arrestin recruitment, confirmation, cell-based, luminescence, single concentration, uHTS hits; shares compounds with APJ antagonist; antagonist mode; inhibition, % at 20 µM; actives 66% (n = 950); in the data active means inhibition above about 50%
Starred values were filed as active, the others as inactive; / = not tested or not shown.

SMILES	CXCR6 block	EBI2 antag	APJ ag	APJ antagonist	CCR6 antag	m5-HT2A agonist	APJ antag confirm
CCN1C(=O)C2(C(C(=O)c3ccc(C)o3)=C(O)C(=O)N2CCCN(C)C)c2ccccc21 (stereo not given)	-6	-4	1	14	3	2	/
Cc1cc(S(=O)(=O)NCc2ccc(S(N)(=O)=O)cc2)c(C)s1	-1	3	-1	-4	-2	1	/
CCOc1cc(/C=C2\NC(=O)NC2=O)cc([N+](=O)[O-])c1O	22	8	-4	43*	36	-1	35
COCCNC(=S)N/N=C(\C)c1ccc(OC)cc1	2	-3	-5	12	12	-2	/
N#CC1=C(N)C(C#N)(C#N)C(c2cccnc2)C2CN(C(=O)OCc3ccccc3)CC=C12 (stereo not given)	7	9	-8	50*	53*	1	27
O=[N+]([O-])c1ccccc1N/N=C/c1c[nH]c2ccccc12	23	28	-11	44*	41	-8	104*
COc1ccc(-c2nc3c(c(=O)[nH]c(=O)n3Cc3ccccc3)n2CCO)cc1	4	4	-2	9	16	-10	/
N#C/C(=C\c1ccc(O)c(O)c1)C(=O)c1ccc(O)c(O)c1	27	3	-7	43*	54*	-6	57*
Cc1ccc(-c2nc(NC(=O)CSc3ccc4ccccc4n3)ns2)cc1	-2	-6	-5	5	-9	-3	/
CCOCCOC(=O)C1=C(C)NC2=C(C(=O)CC(c3cccs3)C2)C1c1ccsc1 (stereo not given)	25	31	-7	45*	47	-11	57*
COc1cc(/C=N/NC(=O)c2cccc([N+](=O)[O-])c2)ccc1OCc1ccccc1	1	30	2	-24	17	-2	/
Cc1nn(-c2nc3ccccc3[nH]2)c(N)c1-c1ccc(Cl)cc1	34	27	-6	46*	43	0	0
COCCNC(=O)C(=O)N/N=C(\C)CC(=O)Nc1ccc(Cl)cc1Cl	-7	4	-4	11	0	0	/
O=C(CCNC(=O)c1ccc([N+](=O)[O-])cc1)Nc1cc(C(F)(F)F)ccc1N1CCOCC1	-2	9	/	/	/	-3	/
Cc1c(C(=O)NCc2ccc(F)cc2)oc2ccc(S(=O)(=O)N3CCOCC3)cc12	-19	16	3	-16	-4	4	/
O=C(CNC1CCCCCC1)c1cccs1	1	-2	-11	67*	33	3	48
CCN1/C(=C/c2ccc3ccccc3[n+]2CC)C=Cc2ccccc21	55*	4	-2	54*	61*	-5	94*
COc1ccc(-c2cc3c(=O)n(CC(=O)NCCCN4CCN(Cc5ccccc5)CC4)ncn3n2)cc1	-2	-7	6	5	29	-3	/
CCc1ccc2c(c1)NC(=O)C2(C)Cc1ccccc1 (stereo not given)	4	2	/	/	/	4	/
Cc1ccc(-c2noc(CCC(=O)Nc3ccccc3C)n2)cc1	-5	5	-5	10	1	0	/
O=C(Nc1nc2ccccc2n1CCN1CCCC1)c1ccc(Cl)cc1	23	5	-3	10	36	-6	/
O=C1CC(Sc2nnc(-c3ccccc3)o2)C(=O)N1c1ccccc1 (stereo not given)	-6	0	5	1	13	-2	/
CCN1CCN(c2cc(C)c3cc(NC(=O)Cc4ccccc4OC)ccc3n2)CC1	-3	-4	-9	48*	-1	-5	13
COc1ccc(S(=O)(=O)NNc2nc(C)cc(C)n2)cc1[N+](=O)[O-]	22	12	-29	62*	32	-1	114*
CCN(CC)CCN(C(=O)c1ccc(C(=O)c2ccccc2)cc1)c1nc2ccc(OC)cc2s1	12	-3	-7	51*	8	-10	41
SMILES	CXCR6 block	EBI2 antag	APJ ag	APJ antagonist	CCR6 antag	m5-HT2A agonist	APJ antag confirm
COc1cccc(N=Nc2ccc(O)c3ncccc23)c1	90*	12	-14	66*	60*	-16	96*
N#Cc1ccccc1NC(=O)CSC1=Nc2ccccc2C2CC=NN12 (stereo not given)	-11	-1	-3	12	13	-2	/
CC1CCN(C(=O)/C(=C/c2ccccc2Cl)c2ccccc2)CC1	2	-1	-1	5	8	-2	/
Cc1ccc(N=Nc2c(=O)[nH]n3c(=O)cc(C)[nH]c23)cc1	17	0	-7	43*	27	0	62*
COc1ccc(N=C2C(=O)Nc3ccccc32)cc1	8	16	-11	33	33	3	/
O=C1CCN(Cc2ccc(Br)cc2)CCN1[C@H](CO)Cc1ccccc1	25	6	-5	45*	19	5	30
O=C(OCc1ccccc1)c1cc(S(=O)(=O)N2CCCCC2)ccc1N1CCOCC1	-1	7	-3	-6	10	-5	/
CC([NH2+][O-])C(C)(C)NO (stereo not given)	30	6	-5	47*	51*	1	33
Cc1ccc(NC(=S)Nc2cccc3ccccc23)cc1	-5	19	14	-92	4	-4	/
Cc1[nH]c2ccccc2c1Cc1nnc(SCc2ccccc2)o1	6	12	-4	48*	1	-9	31
C=C(C)COc1ccc(-c2nc(N)ncc2-c2ccc(Br)cc2)c(O)c1	-1	19	-1	9	8	3	/
CC(C(=O)OCC(=O)c1cccc([N+](=O)[O-])c1)N1C(=O)C2C3C=CC(C3)C2C1=O (stereo not given)	17	5	-12	48*	51*	1	62*
Fc1cccc(Cl)c1/C=N/Nc1ccccn1	-3	-9	-3	10	0	3	/
CCOc1cc(N2CCOCC2)c(OCC)cc1NC(=O)c1ccc2ncsc2c1	-11	-7	0	-16	11	3	/
O=C(NNc1ccc(O)cc1)c1ccc(Br)cc1	70*	59*	-15	86*	101*	-1	139*
COc1ccc(NS(=O)(=O)c2cc([N+](=O)[O-])ccc2N/N=C\c2c(C)[nH]c3ccccc23)cc1	36	20	-19	75*	41	-3	99*
CN(C(=O)CSc1nc2ccccc2n1CCc1ccccc1)C1CCS(=O)(=O)C1 (stereo not given)	-7	-12	1	15	12	0	/
O=C(NNC(=S)Nc1ccc(OC(F)F)cc1)c1cc2c(s1)CCCC2	2	-5	-2	29	22	-2	/

Compound activity (PubChem)
